# The full list was thinned out, with hits kept by preference.
# INS promoter act: activators of insulin promoter-driven GFP, primary screen, imaging, TRM-6 cells (human fetal islet line), eGFP reporter, cell count; 0.81% of 130,000 active; plate-scaled: unstimulated 0, stimulated control 100; activation, % at 2 µM; AID 1296, 2008;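 active = activation at 2 µM above a set limit, confirmed on inspection of the cell images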;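 note: share of cells whose green reporter signal exceeds an intensity cutoff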
#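 test system = TRM-6 insulin promoter–eGFP reporter cells | benchmarks = stimulated versus unstimulated wells as plate controls | read-out basis = percent cells above green-intensity threshold, converted to percent activation versus plate controls | detection = fixed-cell fluorescence microscopy, eGFP plus Hoechst | incubation = tamoxifen pre-incubation 15 h overnight, then compound exposure 48 h at 37 °C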
# Active calls of the source: *.
SMILES,INS promoter act
CCOc1ccc(NC(=O)Cn2c(=O)oc3ccccc32)cc1,-7.1
Cn1c(=O)oc2cc(S(=O)(=O)NCCC(=O)N3CCc4ccccc4C3)ccc21,8.1
CCCC(=O)Nc1ccc(N2CCN(C(=O)c3ccccc3C)CC2)cc1,443.8*
Cc1ccccc1NC(=O)CCC(=O)OCC(=O)c1ccc(-c2ccccc2)cc1,8.9
O=C(CSc1nc2ccccc2s1)CSc1nc2ccccc2s1,94.3*
COc1ccc(-c2nnc(SCCC(=O)O)n2-c2ccccc2)cc1,485.7*
CCOC(=O)CSc1ncnc2c1cnn2-c1ccccc1,121.4*
O=C(NC(=S)Nc1ccccc1N1CCOCC1)c1cccs1,-2.8
COc1ccc(C2CC(c3ccc(Br)cc3)=NN2C(=O)CSC2=NCCS2)cc1 (stereo not given),3.3
COC(=O)c1[nH]c2cc(C)ccc2c1NC(=O)CN1CCCc2ccccc21,190.9*
COc1ccc(C(=O)Nn2c(SCC(=O)c3ccc(Cl)cc3)nc3ccccc3c2=O)cc1,-82.9
O=C1C(Cl)=C(NCCc2ccccc2)C(=O)N1CCc1ccccc1,-8.7
Cc1nnc(SCC(=O)N2CCN(S(=O)(=O)c3ccccc3)CC2)s1,7.1
Cc1cc(C(=O)CSc2nnc(N)s2)c(C)n1CCc1ccc(F)cc1,0.0
COc1ccc(C(=O)OC/C(O)=C(\C#N)c2nc3ccccc3[nH]2)cc1S(=O)(=O)N1CCOCC1,-7.7
CSc1nc2c(c(-c3ccccc3)c1C#N)CCC2,411.1*
Cn1c(=O)c(Oc2ccc(F)cc2)c(O)c2ccccc21,-64.3
COc1ccc(C(=O)NCCN2CCOCC2)cc1OC,-78.6
COc1ccc2[nH]c(=O)c(CN(Cc3nnnn3Cc3ccc(F)cc3)CC3CCCO3)cc2c1 (stereo not given),117.6
CCOc1cc(NC(=O)c2cccs2)c(OCC)cc1NC(=O)c1ccco1,-2.7
CCOC(=O)c1ccccc1NC(=O)COc1cc(=O)n(CC)c2ccccc12,306.7
CCOc1ccc(C(=O)N(Cc2ccc(OC)cc2)Cc2cc3cc(OC)ccc3[nH]c2=O)cc1,-9.4
CN(C)CCCOC(=O)c1ccccc1,326.7
CCCCN1C(=O)C(CC(=O)NCC)SC1=Nc1ccccc1 (stereo not given),450.0*
Cc1c(C(=O)NC(C)c2ccncc2)oc2ccccc12 (stereo not given),-2.7
SMILES,INS promoter act
CCOC(=O)N(NC(=O)C(O)(C(C)C)C(C)C)c1ccccc1,111.8*
N#Cc1c2c(nc(N)c1-c1ccccc1)CCCCC2,-9.3
Cc1ccc(S(=O)(=O)Nc2ccc(N3CCOCC3)cc2)cc1,81.2*
CC1=NN(c2cccc(C(=O)O)c2)C(=O)/C1=C\C=C\c1ccco1,455.6*
COc1ccc(OC)c2[nH]c(=O)c(CCNC(=O)C3CCCCC3)cc12,-81.8
O=C(CSc1nnc(-c2cc3ccccc3cc2O)n1Cc1ccco1)c1ccc(F)cc1,-6.1
CCCn1c(N)[n+](CC(=O)c2ccco2)c2ccccc21,-2.3
CC(C)CC(=O)NC(=S)Nc1ccc(S(=O)(=O)N2CCN(C)CC2)cc1,7.7
Cc1ccccc1NC(=S)N(CCCN1CCC(C)CC1)Cc1ccco1,109.4
O=C(NNC1=NCCC1)c1cccc(S(=O)(=O)N2CCCC2)c1,6.5
O=C(COC(=O)CCNS(=O)(=O)c1ccc2c(c1)OCCO2)NC1CCCc2ccccc21 (stereo not given),9.1
CCN(CC)S(=O)(=O)c1cccc(-c2nnc(SCC(=O)N3CCC(C(=O)O)CC3)n2N)c1,-5.6
CCn1c(=O)cc(OCC(=O)NCc2ccc(C)o2)c2ccccc21,100.0*
CC1CCN(C(=O)CSc2nncn2C)CC1,2.9
CCN1C(=O)/C(=C\C=C2/C=CC=CN2CC)SC1=S,-3.1
Cc1ccc(C)c(N(CC(=O)NN=C2CCN(C)CC2)S(=O)(=O)c2ccccc2)c1,-8.3
Cc1cc(C)cc(OCc2nc(-c3cccnc3)no2)c1,-3.7
Cc1cc(NC(=O)CSc2nc3c([nH]c4ccccc43)c(=O)n2-c2cccc(C(F)(F)F)c2)no1,-5.3
COc1ccc(NS(=O)(=O)c2ccc(SC)cc2)c(OC)c1,3.6
CC1=NN(c2ccccc2)C(=O)/C1=C\N1CC(C)OC(C)C1 (stereo not given),-3.3
CCn1ccc(C(=O)Nc2c(C)nn(Cc3c(F)c(F)c(F)c(F)c3F)c2C)n1,364.3*
Cc1nnc(SCC2CCCO2)n1-c1ccccc1 (stereo not given),7.7
CC(CCc1ccco1)NC(=O)Cn1ncc2c(=O)oc3ccccc3c21 (stereo not given),62.5
O=C(NNC(=O)c1cc2cc(Br)ccc2oc1=O)c1ccc(O)cc1O,-7.1
Cc1cc(F)ccc1NC(=O)c1ccc(NS(=O)(=O)c2cc(C(C)(C)C)ccc2C)cc1,7.1
SMILES,INS promoter act
O=C(c1ccc(N2CCOCC2)cc1)c1cccs1,7.1
COc1ccc(CCCc2n[nH]c(=S)n2C)cc1C,-7.7
COCCn1c(C)cc(C(=O)CSc2nc3ccccc3s2)c1C,0.0
CCC(=O)N(c1ccc(F)cc1)C1C=CS(=O)(=O)C1 (stereo not given),0.0
CCCNC(=O)c1cnc(Sc2ncc(C(F)(F)F)cc2Cl)n1C,9.4
Cc1nnc(NC(=O)c2ccc(C)c(S(=O)(=O)N3CCCCCC3)c2)s1,1.8
Cc1ccc(Cn2nnnc2CN2CCC(O)(c3ccc(F)cc3)CC2)cc1,0.0
Cc1ccccc1OCC(=O)Nc1cccc2nsnc12,-42.9
Cc1[nH]c(=O)[nH]c(=O)c1NC(=O)c1sc2nc3c(C)cccc3cc2c1N,-2.9
Cn1cccc1C(=O)OCC(=O)c1cc2ccccc2o1,184.6*
CCn1c(SC(C)C(=O)NC2CCCc3ccccc32)nnc1-c1cccs1 (stereo not given),6.8
Cc1ccc2cc(CN(CC3CCCO3)C(=S)Nc3ccccc3)c(=O)[nH]c2c1C (stereo not given),0.0
O=C(CN1CCCc2ccccc21)N/N=C/c1ccccc1O,3.2
COCC(=O)N(c1ccc(C(C)C)cc1)C1C=CS(=O)(=O)C1 (stereo not given),422.2*
CC1CCCCN1C(=O)CSc1nnc(-c2cccnc2)n1C1CCCCC1 (stereo not given),281.3
S=C(Nc1ccc(Cl)cc1)NC1CCN(Cc2ccccc2)CC1,5.9
CN(C)C(=O)c1cc(F)ccc1Sc1cc(Cl)ccc1Cl,-2.9
O=C(Nc1cccnc1)C1CCCN1S(=O)(=O)c1ccc(Cl)c(Cl)c1 (stereo not given),481.3*
Cc1ccc(C2=CSC3=NNC4(CCCCC4)NN23)cc1,-8.3
O=C(OC1CCCCC1=O)c1ccc(S(=O)(=O)Nc2ccccc2)cc1 (stereo not given),-8.6
O=C(CSc1nnc(CNC(=O)c2cccs2)o1)c1ccc(Cl)cc1,0.0
CCOc1cc(NC(=O)c2ccco2)c(OCC)cc1NC(=O)Cc1cccc(OC)c1,-5.3
COc1ccc(C(=O)N2CCN(c3cnn(-c4ccccc4)c(=O)c3Cl)CC2)cc1,0.0
c1cnc(N2CCN(Cc3ccc4c(c3)OCO4)CC2)nc1,313.6*
Cn1c(=O)c2c(ncn2CC(=O)N(Cc2ccccc2)c2ccccn2)n(C)c1=O,0.0
CCN(CC)C(=O)C(=O)c1cn(CC(=O)N2CCc3ccccc3C2)c2ccccc12,145.5
COc1ccc(S(=O)(=O)NCCc2ccc(F)cc2)cc1,-90.9
CC12CCC(C(=O)N3CCc4ccccc43)(CC1=O)C2(C)C (stereo not given),513.8*
